Experimental data gathered from unrelated publications.
BTK: Tyrosine-protein kinase BTK (BTK, Homo sapiens, UniProt Q06187)

SMILES | target | test | test system | conditions | endpoint | value
COc1cccc(OC)c1-c1cc(C(=O)N[C@@H](CC(C)C)C(=O)O)nn1-c1ccnc2cc(Cl)ccc12 | Neurotensin receptor type 1 (NTSR1, Homo sapiens, UniProt P30989) | calcium signal, agonist | CHO |  | Emax | 63%
Nc1ncnc2occ(-c3ccc(NC(=O)Nc4cc(C(F)(F)F)ccc4F)cc3)c12 | Cyclin-dependent kinase 11A (CDK11A, Homo sapiens, UniProt Q9UQ88) | cell-free assay |  | 20 µM | remaining signal | 0.3%
CC(C)(C=C(C#N)C(=O)N1CCC[C@H]1Cn1nc(-c2ccc(Oc3ccccc3)cc2F)c2c(N)ncnc21)N1CCOCC1 | BTK | enzyme activity, inhibitor |  |  | kinact/KI | 400000 M⁻¹ s⁻¹
COc1ccc(F)cc1C(=O)NCc1ccc(-c2nn([C@@H](C)C(F)(F)F)c(N)c2C(N)=O)cc1 | BTK | binding, SPR |  |  | koff | 7.9e-05 s⁻¹
Cc1ccc(C(=O)Nc2ccc(CN3CCN(C)CC3)c(C(F)(F)F)c2)cc1C#Cc1cnc2cccnn12 | Mitogen-activated protein kinase kinase kinase 19 (MAP3K19, Homo sapiens, UniProt Q56UN5) | enzyme activity, inhibitor |  | 23.5 nM | remaining activity | 54%
COc1cc(Nc2cnc(C#N)c(O[C@H](C)CN(C)C)n2)ncc1-c1cnn(C)c1 | Serine/threonine-protein kinase tousled-like 1 (TLK1, Homo sapiens, UniProt Q9UKI8) | enzyme activity, inhibitor, radiometric |  | 1 µM | remaining activity | 95%
C=CC(=O)N1CCC[C@@H]1Cn1nc(-c2ccc(Oc3ccccc3)cc2F)c2c(N)ncnc21 | BTK | enzyme activity, inhibitor |  |  | KI (inactivation) | 1.8 nM
CC(C)C[C@H](NC(=O)[C@H](CC(C)C)NC(=O)CNC(=O)[C@H](C)NC(=O)[C@H](C)NC(=O)[C@H](CCCNC(=N)N)NC(=O)CNC(=O)CCCCNC(=O)CCCCNC(=O)CCCCNC(=O)[C@H](CCCCN)NC(=O)[C@H](Cc1ccc(O)cc1)NC(=O)CCc1c[nH]c2ccccc12)C(N)=O | Neuropeptides B/W receptor type 1 (NPBWR1, Homo sapiens, UniProt P48145) | cAMP, agonist, TR-FRET |  |  | Emax | 94%
